Bioassay records (PubChem BioAssay)
Mdm2-MdmX inh: disrupts the human Mdm2-MdmX interaction | SaOS-2 split-luciferase Mdm2/MdmX complementation, luminescence | 330,000 compounds, 3% hits | AID 485346 | inhibition, % at 8 µM;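 active = inhibition of at least 50% at 8 µM in the primary screen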
Calb FLC: C. albicans growth modulation with fluconazole; 300,000 compounds, 0.57% hits; C. albicans CaCi-2 (fluconazole-resistant clinical isolate) + fluconazole, Alamar Blue growth, 48 h; growth inhibition, % (no concentration beside the values);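 active = growth inhibition above about 58% in most replicates, limit read from the data, passing the limit was not always enough; inconclusive = exactly half the replicates above a set limit; inactive = most replicates below a set limit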;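 also: all wells also contain fluconazole at 8 µg/ml as a sub-toxic cotreatment; 0% = median of DMSO wells and 100% = median of geldanamycin control wells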
SKKanGAS inh: SKKanGAS growth inhibition; S. pyogenes SKKanGAS, kanamycin growth, BacTiter-Glo, 6 h; inhibition, % at 7.5 µM; 300,000 compounds, 1.3% hits; AID 1662;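 active = mean replicate score, as percent of positive control median, at least 50; inconclusive = mean below 50 but one replicate at or above 50; inactive = mean and every replicate below 50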;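 also: strain carries kanamycin resistance gene driven by streptokinase promoter and grows in 40 µg/ml kanamycin; loss of luminescence reflects streptokinase promoter inhibition or plain growth inhibition; 0% = median of DMSO wells and 100% = positive control at its reference dose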
Beta apoptosis: blocks beta cell apoptosis; INS-1E cytokine-induced death, ATP luminescence, 48 h; percent of positive-control rescue, neutral wells zero; protection from apoptosis, % (test concentration not listed); 300,000 compounds, 0.8% hits;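 active = Every replicate reaches about 75%, or at least half do and their mean reaches it too, limit read from the data; inconclusive = At least half of replicates reach the limit but their mean does not; inactive = Under half of replicates reach the limit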;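 also: 0% = cytokine-treated negative control wells and 100% = positive control rescue; higher means more ATP so stronger rescue from cytokine killing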
CSC inhib: cancer stem cell inhibition; cancer stem cell-like cells viability, luminescence; inhibition, % at 7.5 µM; 300,000 compounds, 1.1% hits; in the data active = inhibition above about 75%; inconclusive = no clear call, values can overlap the other calls; tested in HMLE shEcad cells
T cruzi inh: blocks replication of Trypanosoma cruzi | T. cruzi beta-gal in NIH3T3, luminescence, 90 h | inhibition, % (no concentration beside the values) | 300,000 compounds, 1.4% hits | AID 1885;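 active = mean inhibition across valid replicates above about 55%, limit read from the data; inconclusive = mean below that limit but half or more replicates reach it; inactive = mean below it, under half of replicates reach it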;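 also: signal also drops with host cell toxicity which is not excluded here; 0% = plate median of DMSO wells and 100% = zero luminescence signal; higher percent means less beta-gal luminescence so fewer parasites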
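System: NIH/3T3 fibroblasts plus reporter T. cruzi. Medium: DMEM plus 2% FBS. Probe or stimulus: 5000 reporter trypomastigotes per well. Compound: single 50 nL compound addition per well in DMSO. Incubation: co-culture of at least 90 h after 3 h attachment. Detection: GalScreen β-gal luminescence, detergent lysis, 60 min. Evaluation: parasite load inhibition, %.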
Mdm2-MdmX conf: human Mdm2/MdmX binding inhibition, confirmed; shares compounds with Mdm2-MdmX inh; luminescent assay; inhibition, % at 8 µM; 10,000 compounds, 55% hits; AID 489028; in the data active = inhibition above about 40%
FLuc counter: inhibits full-length luciferase, flagging false Mdm2/MdmX hits; AID 504607; 6,200 compounds, 77% hits; shares compounds with Mdm2-MdmX inh; inhibition, % at 8 µM; SaOS-2 full-length luciferase counterscreen, luminescence;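 active = mean inhibition at 8 µM reaching about 37%, which flags the compound as non-specific, limit read from the data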;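 also: p53-null SaOS-2 cells with luciferase driven by a doxycycline-inducible promoter; compound on cells about two nights before reading with doxycycline added after day one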
An asterisk follows results filed as active. In the library only some 5.7% were active in any assay of this set; here they are far more common.

What do the screens show for `N#C/C(=C\c1cc2ccccc2nc1N1CCCCC1)C(N)=O`?
Beta apoptosis: -2; CSC inhib: -6

What do the screens show for `CCn1c(SCC(=O)N2CCCCCC2)nc2c([nH]c3ccccc32)c1=O`?
Mdm2-MdmX inh: 6; Calb FLC: 3; SKKanGAS inh: 12; Beta apoptosis: 12; CSC inhib: -1; T cruzi inh: 28

What do the screens show for `COc1cccc2sc(N(CCCN(C)C)C(=O)c3ccc(S(=O)(=O)N4CCCc5ccccc54)cc3)nc12`?
Mdm2-MdmX inh: 80*; Calb FLC: 3; SKKanGAS inh: 1; Beta apoptosis: 9; CSC inhib: 23; T cruzi inh: 17; Mdm2-MdmX conf: 28

Results for COC(=O)c1c(C)n(-c2ccc(OC)cc2)c2ccc(O)cc12 ?
Mdm2-MdmX inh: 66*; Calb FLC: -11; SKKanGAS inh: 26; Beta apoptosis: 1; T cruzi inh: 15; Mdm2-MdmX conf: 64*; FLuc counter: 20

How did CCCc1nc(SCC(=O)N2CCC(Cc3ccccc3)CC2)c2c(=O)n(C)c(=O)n(C)c2n1 do in these assays?
Mdm2-MdmX inh: 60*; Calb FLC: -9; SKKanGAS inh: 27; Beta apoptosis: 4; CSC inhib: 10; T cruzi inh: 34; Mdm2-MdmX conf: 42*; FLuc counter: 79*

What do the screens show for `CC(=O)Oc1cc2c(cc1Cl)C1(CC(c3ccccc3Cl)O2)CC(C)(C)NC(=S)N1` (configuration not stated)?
Mdm2-MdmX inh: 56*; Calb FLC: inconclusive; SKKanGAS inh: 28; Beta apoptosis: 9; CSC inhib: 47; T cruzi inh: 39; Mdm2-MdmX conf: 12

How did Cc1cccc(Oc2ccc(N)cc2)c1 do in these assays?
Mdm2-MdmX inh: -29; Calb FLC: -54; SKKanGAS inh: -1; Beta apoptosis: -2; CSC inhib: 14; T cruzi inh: -7

Results for CN(CCc1ccccc1)C(=O)c1ccc(NC(=O)Cc2ccc([N+](=O)[O-])cc2)cc1 ?
Mdm2-MdmX inh: 12; Beta apoptosis: 3; CSC inhib: -14

Results for CSCC[C@H](N)C(=O)N1CCC(C(=O)N[C@H](C)C(=O)NC(C)c2ccccc2)CC1 (some centres not stated) ?
Mdm2-MdmX inh: 10; Calb FLC: -7; SKKanGAS inh: 1; CSC inhib: 0; T cruzi inh: -9

What do the screens show for `Cc1cc(C)cc(C(=O)Nc2ccc(NC(=O)Cc3ccccc3)cc2)c1`?
Mdm2-MdmX inh: 52*; Calb FLC: -3; SKKanGAS inh: -17; Beta apoptosis: 26; CSC inhib: 9; T cruzi inh: -5; Mdm2-MdmX conf: 10

Results for COc1cc(Cl)c(C)cc1NCC(=O)Nc1cccc(S(=O)(=O)N2CCCC2)c1 ?
Mdm2-MdmX inh: 51*; Beta apoptosis: -2; Mdm2-MdmX conf: 14

How did C=CCC[C@H](Cc1ccc(F)cc1)C(=O)OC[C@@H](Cc1c[nH]c2ccccc12)NC(=O)[C@@H](CC=C)CC(=O)N[C@H](CO)Cc1ccccc1 do in these assays?
Mdm2-MdmX inh: -2; Beta apoptosis: 7; CSC inhib: -7

What do the screens show for `CCOc1ccc(S(=O)(=O)N(C)c2ccc(OCC(=O)Nc3ccccc3F)cc2)cc1`?
Mdm2-MdmX inh: 13

Results for O=C(CCC(=O)N1CCOc2ccc(Cl)cc21)NCCN1CCOCC1 ?
Mdm2-MdmX inh: 13; Calb FLC: -2; SKKanGAS inh: -6; Beta apoptosis: 0; CSC inhib: -22; T cruzi inh: 0

How did c1cc(C2CCCCC2)ccc1Oc1nc(N2CCOCC2)nc(N2CCOCC2)n1 do in these assays?
Mdm2-MdmX inh: 63*; Calb FLC: -8; SKKanGAS inh: 18; Beta apoptosis: -2; CSC inhib: -17; T cruzi inh: -4; Mdm2-MdmX conf: 17
